The subject of data set [1] is HepG2 hepatocellular carcinoma cell line. The data set is described as follows: Cytotoxicity assay. It counts as cell-based, human. As to conditions: for IC50: Homo sapiens, HepG2, 48 h; for Cytotoxic activity IC50, HepG2: 48 h, MTT. The method, boiled down: (§1)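 Cells were pre-plated in medium, then an equal volume of medium holding serial dilutions of the test compound was added to reach the final concentrations. Controls were DMSO (negative) and etoposide and/or doxorubicin (positive). Plates were incubated a further 48 h and surviving cells were counted by MTT. IC50 is the concentration giving 50% growth inhibition relative to the DMSO control.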

Data set [2] deals with T47D hormone-dependent breast cancer. The data set is described as follows: Cytotoxicity assay. It counts as cell-based. Conditions: Homo sapiens, 48 h, read-out: Cytotoxic activity IC50, T47D. Put shortly:
as §1

In data set [3] the test system is MDA-MB-231 hormone-independent breast cancer. The data set is described as follows: Cytotoxicity assay. It counts as cell-based. As to conditions: Homo sapiens, MDA-MB-231, 48 h, read-out: Cytotoxic activity IC50, MDA-MB-231. The method, boiled down: as §1
For data set [4], the system named is MOLT-3 lymphoblastic leukemia cell line. In words: Cytotoxicity assay. It counts as cell-based. Conditions: Homo sapiens, MOLT-3, 48 h, read-out: Cytotoxic activity IC50, MOLT-3. Put shortly:
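MOLT-3 cells received an equal volume of additional medium with serial dilutions of the test compound to reach the final concentrations. DMSO served as the negative control and etoposide and/or doxorubicin as the positive control. After a further 48 h incubation, surviving cells were counted by XTT. IC50 is the concentration inhibiting growth by 50% versus the DMSO control.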

Data set [5] deals with A549 lung carcinoma cell line. The data set is described as follows: Cytotoxicity assay. Conditions: for IC50: Homo sapiens, A549, 48 h. In kind it is cell-based, human. Put shortly:
as §1

For a further data set, the target named is FGFR1 tyrosine kinase (Homo sapiens, UniProt P11362). In words: ADP-Glo kinase assay, FGFR1. As to conditions: for inhibition at 1 µM: read-out: % inhibition of FGFR1. It counts as biochemical.
Data set [6] has as its system HuCCA-1 cholangiocarcinoma cell line. In words: Cytotoxicity assay. In kind it is cell-based. Conditions: Homo sapiens, HuCC-A1, 48 h, read-out: Cytotoxic activity IC50, HuCCA-1. The method, boiled down:
as §1

A short description of the next data set: Cytotoxicity assay. In kind it is cell-based. Conditions: human, MRC-5 normal embryonic lung cells. The method, boiled down:
as §1

Where [7] appears, read: read-out: Cytotoxic activity IC50, HepG2.
[8] abbreviates: read-out: Cytotoxic activity IC50, A549.
Setting [9] is: read-out: Cytotoxic activity, HepG2 (class NC).

Results on twelve compounds are retold here after PMC10500653 (ACS Omega, 2023).

Molecules are shown by their SMILES. Like-named read-outs stand apart in the source and are kept apart here. Some results are limits rather than exact numbers.

Sequence of FGFR1 tyrosine kinase (P11362 22-822): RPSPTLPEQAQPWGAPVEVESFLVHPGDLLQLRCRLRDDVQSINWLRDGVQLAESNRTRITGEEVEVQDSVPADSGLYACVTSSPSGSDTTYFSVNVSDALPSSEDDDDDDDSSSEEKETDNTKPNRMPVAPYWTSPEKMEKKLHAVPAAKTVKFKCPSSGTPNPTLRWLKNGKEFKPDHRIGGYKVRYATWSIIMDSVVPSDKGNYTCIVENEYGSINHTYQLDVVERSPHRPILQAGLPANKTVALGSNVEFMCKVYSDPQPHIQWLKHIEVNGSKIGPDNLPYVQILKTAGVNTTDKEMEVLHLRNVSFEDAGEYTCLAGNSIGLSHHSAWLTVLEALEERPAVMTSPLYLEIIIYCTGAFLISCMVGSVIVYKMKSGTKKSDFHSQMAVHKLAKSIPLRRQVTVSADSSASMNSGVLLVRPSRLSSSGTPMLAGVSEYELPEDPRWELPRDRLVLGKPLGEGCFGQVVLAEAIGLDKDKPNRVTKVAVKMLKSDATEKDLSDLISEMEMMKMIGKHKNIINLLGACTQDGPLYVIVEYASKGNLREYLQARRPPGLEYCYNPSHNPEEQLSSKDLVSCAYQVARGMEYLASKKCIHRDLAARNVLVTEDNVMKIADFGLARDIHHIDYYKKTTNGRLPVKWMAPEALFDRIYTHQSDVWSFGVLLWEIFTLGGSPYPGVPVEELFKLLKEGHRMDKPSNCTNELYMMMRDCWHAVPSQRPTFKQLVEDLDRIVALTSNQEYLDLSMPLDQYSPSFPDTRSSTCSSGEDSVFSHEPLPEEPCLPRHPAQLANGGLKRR

As to `COc1cccc(/C=C/C(=O)c2cccc(NC3=C(Cl)C(=O)c4ccccc4C3=O)c2)c1OC` [Compound 1, (E)-2-Chloro-3-((3-(3-(2,3-dimethoxyphenyl)acryloyl)phenyl)amino)naphthalene-1,4-dione], the IC50 was found to be 5.13 ± 0.15 µM in data set [1] (setting [7]); 1.81 ± 0.04 µM in data set [2]; 1.08 ± 0.12 µM in data set [3]; 1.24 ± 0.03 µM in data set [4]; 6.12 ± 1.56 µM in data set [5] (setting [8]); 0.00091 ± 8e-05 µM against FGFR1 tyrosine kinase. Further, in data set [6], the IC50 came out at 1.16 ± 0.4 µM. In addition, on FGFR1 tyrosine kinase, the inhibition at 1 µM was above 70%. Further, the IC50 at 48 h in “Cytotoxicity assay” came out at 4.96 ± 0.14 µM.
For the compound `COc1ccc(/C=C/C(=O)c2cccc(NC3=C(Cl)C(=O)c4ccccc4C3=O)c2)c(OC)c1OC` [Compound 2, (E)-2-Chloro-3-((3-(3-(2,3,4-trimethoxyphenyl)acryloyl)phenyl)amino)naphthalene-1,4-dione], the IC50 in data set [1] (setting [7]) is 16.3 ± 0.44 µM; in data set [2] it was 2.32 ± 0.08 µM; in data set [3], 1.79 ± 0.12 µM; in data set [4], 1.81 ± 0.05 µM; in data set [5] (setting [8]), 33.5 ± 0.17 µM; on FGFR1 tyrosine kinase, 0.0015 ± 0.00028 µM. The IC50 in data set [6] was found to be 8.87 ± 1.03 µM. In addition, the inhibition at 1 µM on FGFR1 tyrosine kinase is above 70%. The IC50 at 48 h in “Cytotoxicity assay” amounted to 2.6 ± 0.04 µM.
Consider `COc1cc(/C=C/C(=O)c2cccc(NC3=C(Cl)C(=O)c4ccccc4C3=O)c2)cc(OC)c1OC` [Compound 3, (E)-2-Chloro-3-((3-(3-(3,4,5-trimethoxyphenyl)acryloyl)phenyl)amino)naphthalene-1,4-dione], for which the IC50 in data set [1] (setting [7]) turned out to be 16.9 ± 0.74 µM; in data set [2], 1.15 ± 0.08 µM; in data set [3], 1.05 ± 0.04 µM; in data set [4], 0.99 ± 0.12 µM; in data set [5] (setting [8]), 51.6 ± 10.3 µM; in data set [6], 4.72 ± 0.48 µM. The compound further gave an IC50 at 48 h in the data set “Cytotoxicity assay” of 2.52 ± 0.26 µM.
`COc1cc(/C=C/C(=O)c2cccc(NC3=C(Cl)C(=O)c4ccccc4C3=O)c2)cc(OC)c1O` [Compound 4, (E)-2-Chloro-3-((3-(3-(4-hydroxy-3,5-dimethoxyphenyl)acryloyl)phenyl)amino)naphthalene-1,4-dione]: the IC50 was 12.8 ± 0.42 µM in data set [1] (setting [7]); 2.12 ± 0.11 µM in data set [2]; 1.43 ± 0.11 µM in data set [3]; 1.1 ± 0.14 µM in data set [4]; 25 ± 4.22 µM in data set [5] (setting [8]); 0.00096 ± 5e-05 µM against FGFR1 tyrosine kinase. The IC50 in data set [6] is 7.06 ± 1.36 µM. The inhibition at 1 µM at FGFR1 tyrosine kinase was above 70%. In the data set “Cytotoxicity assay”, this compound came in with an IC50 at 48 h of 2.9 ± 0.48 µM.
As to `O=C(/C=C/c1ccc(O)cc1)c1cccc(NC2=C(Cl)C(=O)c3ccccc3C2=O)c1` [Compound 5, (E)-2-Chloro-3-((3-(3-(4-hydroxyphenyl)acryloyl)phenyl)amino)naphthalene-1,4-dione], the IC50 in data set [1] (setting [7]) was 13.07 ± 0.12 µM; in data set [2], 5.75 µM; in data set [3] it was 3.33 ± 0.08 µM; in data set [4], 2.19 ± 0.26 µM; in data set [5] (setting [8]), 31.9 ± 3.71 µM; at FGFR1 tyrosine kinase it was 0.00033 ± 1e-05 µM. In addition, the IC50 in data set [6] came out at 5.65 ± 0.08 µM. At FGFR1 tyrosine kinase, the inhibition at 1 µM is above 70%. In addition, in the data set “Cytotoxicity assay”, the IC50 at 48 h worked out at 11 ± 0.99 µM.
With `COc1cccc(/C=C/C(=O)c2ccc(NC3=C(Cl)C(=O)c4ccccc4C3=O)cc2)c1` [Compound 6, (E)-2-Chloro-3-((4-(3-(3-methoxyphenyl)acryloyl)phenyl)amino)naphthalene-1,4-dione], the IC50 is 6.88 ± 2.72 µM in data set [1] (setting [7]); 2.1 ± 0.12 µM in data set [2]; 1.31 ± 0.03 µM in data set [3]; 1.78 ± 0.06 µM in data set [4]; 13.5 ± 1.49 µM in data set [5] (setting [8]); 11.1 ± 0.37 µM in data set [6]. For the same compound, the IC50 at 48 h in “Cytotoxicity assay” was found to be 2.69 ± 0.15 µM.
Take `COc1ccc(/C=C/C(=O)c2ccc(NC3=C(Cl)C(=O)c4ccccc4C3=O)cc2)cc1OC` [Compound 7, (E)-2-Chloro-3-((4-(3-(3,4-dimethoxyphenyl)acryloyl)phenyl)amino)naphthalene-1,4-dione]: the “Cytotoxic activity IC50, HepG2” value in data set [1] was “inactive”. For the same compound, the IC50 was above 50 µg/mL in data set [1] (setting [9]); 1.86 ± 0.06 µM in data set [2]; 1.16 ± 0.03 µM in data set [3]; 1.27 ± 0.12 µM in data set [4]; 62.06 ± 0.14 µM in data set [5] (setting [8]); 0.00085 ± 8e-05 µM on FGFR1 tyrosine kinase. Further, in data set [6], the IC50 amounted to 7.32 ± 0.37 µM. At FGFR1 tyrosine kinase, the inhibition at 1 µM is above 70%. This compound returned an IC50 at 48 h in the data set “Cytotoxicity assay” of 2.93 ± 0.16 µM.
`COc1cc(/C=C/C(=O)c2ccc(NC3=C(Cl)C(=O)c4ccccc4C3=O)cc2)cc(OC)c1OC` [Compound 8, (E)-2-Chloro-3-((4-(3-(3,4,5-trimethoxyphenyl)acryloyl)phenyl)amino)naphthalene-1,4-dione]: the IC50 was determined as 10.87 ± 0.01 µM in data set [1] (setting [7]); 1.61 ± 0.07 µM in data set [2]; 1.09 ± 0.02 µM in data set [3]; 0.81 ± 0.02 µM in data set [4]; 25.8 ± 3.55 µM in data set [5] (setting [8]); 0.00169 ± 0.00071 µM against FGFR1 tyrosine kinase. Besides, the IC50 in data set [6] was determined as 4.72 ± 0.33 µM. This compound also had an IC50 at 48 h in the data set “Cytotoxicity assay” of 2.92 ± 0.36 µM.
For the compound `COc1ccc(/C=C/C(=O)c2ccc(NC3=C(Cl)C(=O)c4ccccc4C3=O)cc2)cc1O` [Compound 9, (E)-2-Chloro-3-((4-(3-(3-hydroxy-4-methoxyphenyl)acryloyl)phenyl)amino)naphthalene-1,4-dione], the “Cytotoxic activity IC50, HepG2” value in data set [1] was “inactive”. The IC50 is above 50 µg/mL in data set [1] (setting [9]); 24.1 ± 1.61 µM in data set [2]; 6.81 ± 0.52 µM in data set [3]; 0.83 ± 0.01 µM in data set [4]; above 50 µg/mL in data set [5] (read-out: Cytotoxic activity, A549 (class NC)); 0.0005 ± 4e-05 µM on FGFR1 tyrosine kinase. Moreover, the IC50 in data set [6] is 6.85 ± 1.2 µM. Moreover, the “Cytotoxic activity IC50, A549” value in data set [5] (A549, 48 h, MTT) is “inactive”. The IC50 at 48 h in the data set “Cytotoxicity assay” was determined as 14.94 ± 0.09 µM.
Turning to `O=C(/C=C/c1ccc(O)cc1)c1ccc(NC2=C(Cl)C(=O)c3ccccc3C2=O)cc1` [Compound 10, (E)-2-Chloro-3-((4-(3-(4-hydroxyphenyl)acryloyl)phenyl)amino)naphthalene-1,4-dione], the IC50 worked out at 57.5 ± 1.28 µM in data set [1] (setting [7]); 3.21 ± 0.06 µM in data set [2]; 1.37 ± 0.07 µM in data set [3]; 2.35 ± 0.39 µM in data set [4]; 44.1 ± 4.06 µM in data set [5] (setting [8]); 0.00313 ± 0.00067 µM against FGFR1 tyrosine kinase. Also, the IC50 in data set [6] is 7.7 ± 2.85 µM. In addition, at FGFR1 tyrosine kinase, the inhibition at 1 µM was above 70%. In the data set “Cytotoxicity assay”, the IC50 at 48 h amounted to 8.31 ± 3.3 µM.
For `COc1cccc2c1C(=O)c1c(O)c3c(c(O)c1C2=O)C[C@@](O)(C(=O)CO)C[C@@H]3O[C@H]1C[C@H](N)[C@H](O)[C@H](C)O1` [doxorubicin, reference compound], the IC50 is 0.57 ± 0.05 µM in data set [1] (setting [7]); 0.84 ± 0.01 µM in data set [2]; 1.84 ± 0.13 µM in data set [3]; 0.37 ± 0.02 µM in data set [5] (setting [8]); 0.42 ± 0.02 µM in data set [6]. The IC50 at 48 h in “Cytotoxicity assay” stood at 2.79 ± 0.11 µM.
With `COc1cc([C@@H]2c3cc4c(cc3[C@@H](O[C@@H]3O[C@@H]5CO[C@@H](C)O[C@H]5[C@H](O)[C@H]3O)[C@H]3COC(=O)[C@H]23)OCO4)cc(OC)c1O` [etoposide, reference compound], the IC50 in data set [1] (setting [7]) amounted to 33.98 ± 0.01 µM; in data set [4], 0.041 ± 0.003 µM.
